In the library only some 1.2% were active in any assay of this set; here they are far more common.
Rtt109 Vps75: C. albicans Rtt109 histone acetyltransferase inhibition; inhibition, % at 34.9 µM; actives 0.16% (n = 330,000); purified Rtt109/Vps75, ThioGlo CoA-SH fluorescence, 4 h; AID 540336; Q5AAJ8;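 active = inhibition of at least 50% in every replicate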
HNF4A DNA FP: change in binding of human HNF4 alpha to DNA. P41235. HNF4a-FITC DNA binding, fluorescence polarization, 1 h. activity change, % at 10 µM. actives 0.3% (n = 360,000). AID 1224865; in the data active = activity change above about 30%, passing the limit was not always enough
TPT1 inh: C. albicans TPT1 enzyme inhibition; recombinant caTPT1, FP RNA substrate dephosphorylation; inhibition, % at 5 µM; actives 0.81% (n = 300,000); AID 1962;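 active = inhibition above the mean of all tested compounds plus 3 SD, set per screening campaign, cut at about 24% in these data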
CSN deneddyl inh: blocks human CSN-mediated cullin deneddylation; inhibition, % at 12.5 µM; Purified CSN, SCF-Nedd8-OG deneddylation, fluorescence polarization; actives 0.38% (n = 360,000); Q92905;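 active = pattern-corrected inhibition above about 35%, with an unprinted fluorescence ratio check between 0.5 and 1.5, limit read from the data, passing the limit was not always enough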
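Detection – fluorescence polarization · System – HEK293T-derived human Csn5 enzyme · Controls – substrate-only high control, full reaction low control · Timing – 90 min, room temperature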
caTPT1 confirm: TPT1 (C. albicans) inhibition, confirmation; shares compounds with TPT1 inh; recombinant caTPT1, fluorescence polarization, RNase T1 coupled; inhibition, % at 5 µM; actives 74% (n = 2,400);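 active = inhibition above the primary screen limit, the mean inhibition of all tested compounds plus 3 SD, cut at about 25% in these data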
RNase T1 counter: counter-screen for TPT1 inhibitors: inhibitors of Aspergillus oryzae RNase T1. RNase T1 cleavage, fluorescence polarization, 1536-well. inhibition, % at 5 µM. AID 2153. actives 83% (n = 2,400). shares compounds with TPT1 inh;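 active = inhibition above the solvent-only control well mean plus 3 SD, limit set per screening run, cut at about 23% in these data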;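 also: inhibitors block cleavage so intact labeled substrate keeps polarization high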
Target sequence (P00651 whole entry, looked up): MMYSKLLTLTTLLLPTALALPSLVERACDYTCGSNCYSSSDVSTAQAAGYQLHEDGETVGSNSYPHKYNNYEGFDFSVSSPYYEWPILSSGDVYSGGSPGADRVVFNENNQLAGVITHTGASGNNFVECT
A number is an active result; n = inactive; x = not tested or not shown; + = active, no number; ! = not active in a repeat.

SMILES | Rtt109 Vps75 | HNF4A DNA FP | TPT1 inh | CSN deneddyl inh | caTPT1 confirm | RNase T1 counter
Cc1cccc2cc3c(N)c(C(=O)Nc4ccc(N5CCOCC5)cc4)sc3nc12 | n | n | n | n | x | x
O=C(NCc1ccccn1)C(=O)Nc1nc(C23CC4CC(CC(C4)C2)C3)cs1 | n | n | n | n | x | x
Cc1cccc(S(=O)(=O)c2c(N)n(/N=C/c3cccnc3)c3nc4ccccc4nc23)c1 | n | n | 32.8 | n | 53.0 | 70.4
Cc1ccc(C)c(C(C)NC(=S)NCc2ccc(F)cc2)c1 (centres undefined) | n | n | n | n | x | x
CC(=O)NC(Cc1cccc(F)c1)C(=O)NC1CCN(C(=O)Nc2ccc(C)cc2)CC1 (centres undefined) | n | n | 24 | n | n | n
C=Cc1ccc(N=Cc2c(O)ccc3ccccc23)cc1 | n | n | 40 | 39 | 129 | 133
O=C(O)c1ccc(N=Nc2c(O)[nH]c3cc(Cl)ccc23)cc1 | n | n | 29.2 | n | 54.2 | 67.2
CCOc1ccc(Cn2c(O)cc(=O)[nH]c2=O)cc1 | n | n | 39 | n | n | 24
CCCC(=O)N(Cc1cc2cc(OC)ccc2[nH]c1=O)c1ccccc1OC | x | n | x | n | x | x
CN(C)c1ccc(/C=N/Nc2nncc3ccccc23)cc1 | n | n | n | n | x | x
O=[N+]([O-])c1ccc(N/N=C/c2cccc(O)c2O)cc1 | n | n | 51.0 | n | 59.7 | 74.2
CC(C)(C)OC(=O)N/N=C/c1ccc(N2CCOCC2)s1 | n | 41.7 | 26.3 | n | 93.5 | 104.6
COc1ccc(-c2csc3nc(C(C)(C)C)oc(=O)c23)cc1OC | n | n | n | n | x | x
CNc1ccc(Br)cc(C(=O)/C=C/c2cc(OC)ccc2OC)c1=O | n | n | 66 | n | 63 | 76
O=C(O)/C=C/c1cn(-c2ccccc2)nc1-c1ccc(-c2ccc([N+](=O)[O-])cc2)o1 | n | n | 68.9 | n | 84.3 | 91.0
Cc1ccc(-c2nnc(Nc3ccc4c(c3)OCO4)c3ccccc23)cc1S(=O)(=O)NC(C)C | n | n | 52.5 | n | n | n
CCOC(=O)c1c(-c2ccc(OC)cc2)csc1/N=C/C1C(=O)CCCC1=O | n | n | 172 | n | 25 | 36
[O-][n+]1cccc2c(Br)cc(Br)c(O)c21 | x | n | n | n | x | x
CCCC1NC(C(=O)O)Cc2c1[nH]c1ccccc21 (centres undefined) | n | n | x | n | x | x
COc1ccc(/C=C/C(=O)C2C(=O)C=C(C)OC2=O)cc1O (centres undefined) | n | n | 25 | n | n | 30
O=C1/C(=C\c2c(NCCOCCO)nc3ccccn3c2=O)SC(=S)N1Cc1ccco1 | n | n | 86 | n | 86 | 87
COc1cc(SC#N)ccc1N=Cc1c(C)[nH]n(-c2ccc(C)c(C)c2)c1=O | 56 | n | 30 | n | 62 | 67
O=C(O)c1ccc(N/N=C/c2ccc(-c3cccc(Cl)c3)o2)cc1 | n | n | n | n | x | x
COC(=O)c1cc(C(=O)OCC(=O)N(C)c2ccccc2)cc([N+](=O)[O-])c1 | n | n | n | n | x | x
Cc1c2ccccc2c(C)c2c1ccc1ccccc12 | n | n | n | n | x | x
SMILES | Rtt109 Vps75 | HNF4A DNA FP | TPT1 inh | CSN deneddyl inh | caTPT1 confirm | RNase T1 counter
COc1ccc(C2=C/C(=C/c3cccnc3)C(=O)O2)cc1OC | n | n | 80.0 | n | 80.0 | 84.9
Nc1c(C(=O)Nc2ccccc2F)sc2nc(-c3ccco3)ccc12 | n | n | 31 | n | 27 | 38
O=C(C[n+]1cccc2ccccc21)c1ccc([N+](=O)[O-])cc1 | n | n | 31.7 | n | n | n
O=C(N/N=C\c1ccc(Cl)s1)c1ccc(Cn2cccn2)o1 | n | n | n | n | x | x
Nc1nc(SCC(=O)Nc2ccc3c(c2)OCO3)n[nH]1 | n | n | 41 | n | n | n
C=CCn1c(=O)/c(=C/c2ccc(C)o2)s/c1=C(/C#N)C(=O)c1ccccc1 | n | n | 105.6 | 44.9 | 144.0 | 141.9
Cn1c(C(=O)NN)cc2cc(Oc3ccccc3)ccc21 | n | n | n | n | x | x
O=C(C[n+]1ccccc1)c1ccc(-c2ccccc2)cc1 | n | n | 39.8 | n | n | n

Screening data (PubChem)
